Assay results taken from ChEMBL document CHEMBL1135379, “Polyhydroxylated azepanes as new motifs for DNA minor groove binding agents” (2002).

Tests used:
MCF7 = experiment: Tested for in vitro concentration required to inhibit growth by 50% against MCF-7 human breast cancer cell line cell line; format: functional
HT-29 = experiment: Tested for in vitro concentration required to inhibit growth by 50% against HT-29 human colon cancer cell line; format: functional
Nucleic Acid [1] = experiment: Apparent binding constant was calculated; format: nucleic-acid assay
Outline: (§1)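 Ethidium displacement (Cain et al. method), pH 7.0. A preformed DNA–ethidium intercalated complex in HEPES buffer with NaCl and EDTA is titrated with ligand while intercalated-ethidium fluorescence is monitored. C50 is the ligand concentration that displaces 50% of the ethidium. K_app = (1.26 × K_e)/C50, using the known ethidium binding constant under these conditions. Means of three experiments.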

HCT-116 = experiment: Tested for in vitro concentration required to inhibit growth by 50% against HCT116 human colon cancer cell line; format: functional
NCI/ADR-RES = experiment: Tested for in vitro concentration required to inhibit growth by 50% against MCF-7/ADR human breast cancer cell line cell line; format: functional
Nucleic Acid [2] = experiment: Concentration required to displace 50% of the ethidium from a preformed, intercalated complex; format: nucleic-acid assay; outline: as §1

GI50 (MCF7) | GI50 (HT-29) | K app (Nucleic Acid [1]) | GI50 (HCT-116) | C50 (Nucleic Acid [2]) | SMILES | GI50 (NCI/ADR-RES)
33 µM | 40 µM | 17000 M⁻¹ | 32 µM | 703 µM | CC1(C)O[C@H]2[C@H](O1)[C@H](O)CN(c1ccc(OCCCOc3ccc(N4C[C@@H](O)[C@H]5OC(C)(C)O[C@@H]5[C@H](O)C4)cc3)cc1)C[C@H]2O | > 50 µM
 |  | 6.7e+06 M⁻¹ |  | 1.8 µM | Cn1cc(NC(=O)c2cc(NC(=O)c3cc(NC=O)cn3C)cn2C)cc1C(=O)NCCC(=N)N | 
> 50 µM | 24 µM | 190000 M⁻¹ | > 50 µM | 61.6 µM | OC1CN(Cc2ccc(OCCCOc3ccc(CN4C[C@@H](O)[C@@H](O)[C@H](O)[C@H](O)C4)cc3)cc2)C[C@@H](O)[C@@H](O)C1O (single isomer, unassigned) | > 50 µM
24 µM | 23 µM |  | 6 µM |  | CC1(C)O[C@H]2[C@H](O1)[C@H](O)CN(Cc1ccc(OCCCOc3ccc(CN4CC(O)[C@H]5OC(C)(C)O[C@@H]5[C@H](O)C4)cc3)cc1)C[C@H]2O (single isomer, unassigned) | 10 µM
 |  | 120000 M⁻¹ |  | 97 µM | OC1CN(Cc2ccc(OCCCOc3ccc(CN4C[C@H](O)[C@@H](O)[C@H](O)[C@@H](O)C4)cc3)cc2)C[C@H](O)[C@@H](O)C1O (single isomer, unassigned) | 
0.013 µM | 0.056 µM |  | 0.023 µM |  | COc1cccc2c1C(=O)c1c(O)c3c(c(O)c1C2=O)C[C@@](O)(C(=O)CO)C[C@@H]3O[C@H]1C[C@H](N)[C@H](O)[C@H](C)O1 [DOXORUBICIN] | 16.7 µM
9 µM | > 50 µM | 470000 M⁻¹ | 11 µM | 25.6 µM | N=C(N)c1ccc(OCCCOc2ccc(C(=N)N)cc2)cc1 [PROPAMIDINE] | 

SMILES | GI50 (MCF7) | GI50 (HT-29) | K app (Nucleic Acid [1]) | GI50 (HCT-116) | C50 (Nucleic Acid [2]) | GI50 (NCI/ADR-RES)
O=C(O)CCCc1ccc(N(CCCl)CCCl)cc1 [CHLORAMBUCIL] | 30 µM | 129 µM |  | 105 µM |  | 56 µM
